Screening results as filed in PubChem.
Lmaj promast: Leishmania major promastigote growth inhibition, primary screen | Leishmania major promastigotes, resazurin fluorescence viability | inhibition, % at 10 µM | hit rate 9% among 200,000 | AID 1063, 2008; in the data active = inhibition above about 50%;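 note: promastigotes grown with compound for 44 hours at 28 °C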
MPTP block: mitochondrial permeability transition pore inhibitors, primary screen, biochemical, isolated mouse mitochondria, absorbance | Ca2+ swelling absorbance, 30 min | AID 602449, 2012 | hit rate 1.4% among 360,000 | inhibition, % at 10 µM;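 active = inhibition of 50% or more, scaled per plate between neutral and stimulator controls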;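 note: 0% = DMSO wells given calcium and 100% = 1 mM EGTA wells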
Redox H2O2 prof: compounds producing H2O2 with reducing agent – biochemical, NIH compound library profiling, artefact control for MLSCN library redox annotation, primary screen. activation, % at 10 µM. DTT-dependent redox cycling H2O2, phenol red/HRP absorbance; 100% = 100 µM peroxide control, 0% = buffer. hit rate 0.03% among 200,000;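 active = activation of at least 50% relative to the plate's high and low controls in the primary single-dose screen; inactive = activation below 50%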;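 note: compound incubated with DTT at 0.8 mM final as the reducing agent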
Lipid droplet: inhibitors of hepatocyte lipid droplet formation, primary screen, imaging, high-throughput imaging, BODIPY stain; AML12 mouse hepatocytes, oleate lipid droplets; inhibition, % at 6.5 µM; hit rate 0.4% among 240,000; AID 1656, 2009;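 active = lipid droplet intensity inhibited by at least 50%, with more than 500 cells counted; inconclusive = wells with under 300 cells, treated as cytotoxic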
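Test system: AML12 hepatocytes (mouse); reagent: oleate loading, 100 µM; dosing: one dose, 6.5 µM compound; incubation: overnight exposure; signal: fluorescence imaging, 20x objective, two fields per well; read-out basis: % inhibition of corrected integrated BODIPY droplet signal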
T cruzi inh: inhibitors of intracellular T. cruzi growth, primary screen, luminescence, NIH3T3 host cells. T. cruzi beta-gal in NIH3T3, 90 h. inhibition, % (concentration not given with the values). hit rate 1.4% among 300,000. AID 1885, 2009;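 active = mean inhibition across valid replicates above about 55%, limit read from the data; inconclusive = mean below that limit but half or more replicates reach it; inactive = mean below it, under half of replicates reach it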;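 note: signal also drops with host cell toxicity which is not excluded here; 0% = plate median of DMSO wells and 100% = zero luminescence signal; higher percent means less beta-gal luminescence so fewer parasites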
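System – NIH/3T3 host cells with β-galactosidase reporter T. cruzi · Doses – single 50 nL compound addition per well in DMSO · Reagent – 5000 T. cruzi trypomastigotes/well · Medium – Low-serum DMEM with 2% FBS · Timing – ≥90 h infection period, 3 h prior cell attachment · Evaluation – parasite load inhibition, % · Technique – GalScreen luminescence, 60 min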
* hit, by the source's call; ? = inconclusive; nt = not tested or not shown. Many of the other results were omitted from the sample, so hits are more common in it than they were.

SMILES | Lmaj promast | MPTP block | Redox H2O2 prof | Lipid droplet | T cruzi inh
C/C(=N\Nc1nc(Cl)c(Cl)cc1Cl)c1ccc(S(=O)(=O)NCc2ccco2)cc1 | 99.5* | 12.9 | -0.1 | 0.4 | 46.4
CC1CCCN(CCCCOc2cccc(Br)c2)C1 (centres undefined) | 99.1* | 1.2 | 0.3 | -4.1 | 22.2
Cc1ccc2cc(CN(CCc3ccccc3)C(=S)NCCCN(C)C)c(=O)[nH]c2c1 | nt | 0.4 | nt | nt | 31.4
CC(=O)c1c(C)[nH]c(C(=O)OCC(=O)Nc2cc(S(=O)(=O)N3CCCC3)ccc2Cl)c1C | 71.5* | 22.9 | 0.6 | 14.2 | 10.8
O=C(CN1CCN(Cc2ccccc2)CC1)Nc1ccc(S(=O)(=O)N2CCOCC2)cc1 | -4.8 | -1.1 | 0.1 | 0.3 | 11.4
COc1cc(/C=C/C(=O)c2ccc(NS(=O)(=O)c3ccc(C)cc3)cc2)ccc1OC(F)F | 98.5* | 3.2 | 0.2 | -2.4 | 42.0
COc1ccc(C(c2c(C)[nH]n(-c3ccccc3)c2=O)c2c(C)[nH]n(-c3ccccc3)c2=O)cc1OC | 88.1* | 13.6 | -0.3 | -5.0 | 3.5
COc1cc(OC)cc(-c2nc3ccccc3c(=O)n2OC(=O)c2ccc(Br)cc2)c1 | 50.2* | 38.7 | 1.6 | -17.5 | 1.7
CN1CCN(C(=O)C2=C[C@@H](c3csc4ccccc34)C[C@@H](OCc3ccc(CO)cc3)O2)CC1 | 89.6* | -1.2 | -0.1 | 0.8 | 9.9
COc1ccc(NC(=O)/C(=C/c2ccc3c(c2)OCO3)NC(C)=O)cc1 | 70.8* | 0.5 | -0.2 | 0.5 | -1.7
CC1CCCN(S(=O)(=O)c2ccc(NC(=O)C3CC(=O)N(c4ccccc4)C3)cc2)C1 (centres undefined) | nt | 0.0 | nt | -1.1 | 29.3
CC(=O)N1CCN(S(=O)(=O)c2cccc(C(=O)N(Cc3ccccc3)c3cccc(C)c3)c2)CC1 | nt | -0.9 | nt | nt | 51.2
C(#CCN1CCCC1)CC(c1ccccc1)c1ccccc1 | 100.0* | 14.1 | -0.2 | 9.6 | 33.8
CCOc1ccc(OCC)c(NC(=O)CN2CCN(c3ccc(C)cc3C)CC2)c1 | 6.9 | 0.2 | 1.6 | 6.8 | 65.5*
Cc1cccc(NC(=O)Cc2noc3ccccc23)c1C | -0.5 | -0.1 | -0.4 | -1.0 | 6.5
CC(=O)c1ccc(N2CCN(C(=O)Nc3ccc(Cl)cc3)CC2)cc1 | 13.7 | 0.6 | -0.4 | 5.1 | 8.7
COc1ccc(OC)c(C(c2nnnn2C2CCCC2)N2CCN(c3ccccc3)CC2)c1 (centres undefined) | 96.8* | -1.7 | -2.5 | nt | nt
CN=c1scc(-c2ccc(F)cc2)n1/N=C/c1ccc(O)c(O)c1 | 100.0* | 4.0 | -0.5 | -15.8 | nt
CCn1c(=O)cc(C(=O)OC)sc1=Nc1ccc(F)c(F)c1 | 86.2* | 2.2 | -2.0 | nt | 1.7
COc1ccc(CN(C)C(=O)COC(=O)c2c(-c3ccccc3Cl)noc2C)cc1 | 26.1 | -0.6 | -0.8 | -24.0 | 5.4
Cc1nn(C)c(=O)c(N)c1-c1cc(-c2ccc(Cl)c(Cl)c2)n[nH]1 | nt | 48.0 | nt | -9.0 | 1.2
O=C(Cc1csc(-c2ccccc2)n1)Nc1ccc(C(F)(F)F)cc1 | 86.7* | 29.6 | 0.2 | -14.7 | -9.2
COc1cc(-c2nnc3n(CCc4ccccc4)c(=O)c4ccccc4n23)cc(OC)c1OC | 71.9* | 0.5 | 0.1 | 1.1 | 3.0
C[C@@]12C(=O)N(CC3CCCO3)CC(=O)N1[C@H]1c3cc(Cl)ccc3OC[C@@H]1[C@@H]2c1ccccc1 (some centres undefined) | nt | -3.2 | nt | nt | nt
COc1ccc2nc(NC(=O)CN(C)S(=O)(=O)c3cccs3)sc2c1 | 47.2 | 1.3 | -3.0 | -5.9 | 11.2
SMILES | Lmaj promast | MPTP block | Redox H2O2 prof | Lipid droplet | T cruzi inh
CC(C)c1ccc(-n2cccc2/C=C2/C(=N)N3C=CSC3=NC2=O)cc1 | 97.9* | 2.5 | -0.1 | -3.0 | -21.1
Cc1cc2cc(CN(Cc3cccs3)C(=S)NCc3ccco3)c(=O)[nH]c2cc1C | 87.8* | 3.9 | -0.5 | 11.5 | 19.1
COc1ccc(NC(=O)CN(C)CC(=O)Nc2cccc(S(=O)(=O)N(C)c3ccccc3)c2)cc1 | 81.4* | 0.4 | -1.0 | 20.8 | 12.7
CCOC(=O)C1CCCN(C(=O)c2cnn3c(C(F)(F)F)cc(-c4ccccc4)nc23)C1 (centres undefined) | 51.9* | -0.2 | 0.1 | -5.0 | -2.9
CN(C)Cc1csc(Nc2ccc(C(=O)c3ccccc3)cc2)n1 | nt | 1.1 | nt | nt | nt
CCC(c1nnnn1C1CCCC1)N1CCC(C(N)=O)CC1 (centres undefined) | -3.7 | -2.3 | -0.8 | 9.2 | -9.9
C=CCN(C(=O)CCC(=O)Nc1cc(C)on1)C(C(=O)NC(C)(C)C)c1ccc(OC)cc1 (centres undefined) | nt | 1.7 | nt | -2.2 | 3.1
COc1cccc(CNC(=O)CN(c2ccc(C(C)C)cc2)S(=O)(=O)c2c(C)noc2C)c1 | nt | -0.5 | nt | -3.7 | 24.9
O=C(Nc1cccc(NC(=O)c2cccs2)c1)c1ccco1 | 71.8* | 1.3 | 1.5 | 9.2 | 6.1
O=C(Nc1ccc2c(c1)OCCO2)c1ccc(Br)s1 | 53.6* | 0.8 | -0.1 | 4.2 | 1.2
Cc1ccc(-c2c(C(=O)NCc3ccccc3)oc(=O)c3ccccc23)cc1 | 3.0 | 0.6 | -0.1 | -3.0 | 4.8
Cc1ccc(N/N=C(\C#N)C(=N)N2CCOCC2)cc1 | 86.8* | 0.8 | 0.1 | 22.3 | -4.1
Cc1cc(NC(=O)COC(=O)[C@@H]2CCCN2C(=O)c2cccs2)no1 | nt | -1.9 | nt | nt | nt
Cn1cnnc1Sc1nc([N+](=O)[O-])nn1C | -1.6 | 1.8 | -1.4 | -6.9 | 14.9
Cc1nc(-c2ccc(S(=O)(=O)Oc3ccc(Cl)cc3Cl)s2)cs1 | nt | 6.0 | nt | -6.6 | -11.4
CCOC(=O)C1CCN(Cc2cccc(OC)c2)CC1 | 89.7* | -0.2 | -9.7 | 4.2 | -12.0
O=C(Nc1nccs1)c1sc2cc(Cl)ccc2c1Cl | 2.1 | 9.5 | -0.8 | nt | 59.4*
CCCN(CCC)C(=O)c1cc2c(=O)n3cccc(C)c3nc2s1 | nt | 0.2 | nt | 5.4 | 7.4
COc1ccc(N2CCN(C(=O)c3cccc(N4C(=O)C5C6C=CC(C6)C5C4=O)c3)CC2)cc1 (centres undefined) | nt | 0.6 | nt | -9.1 | -1.6
c1ccc(Nc2c3c(nc4ccccc24)CCC3)cc1 | 75.9* | 45.0 | 0.4 | -5.8 | 32.0
O=C(c1ccc(F)cc1)c1cnc(Nc2ccccc2)s1 | 7.6 | 0.3 | -1.2 | -8.0 | 8.5
CCc1cccc(CC)c1N1C(=O)c2cc(N3CCOCC3)c([N+](=O)[O-])cc2C1=O | 84.0* | 2.5 | -0.3 | -8.4 | -23.6
